Reference: ChEMBL document CHEMBL3588766 (Bioorg Med Chem, 2015)
In brackets after ≈: the same amount, converted by molar mass. Values belong to the compound of their own block, whether it stands above or below them. Activity calls are given as the source filed them. The calls are words filed in the database; no cut-off is given here.

Columns and labels:
Bile acid receptor [1] = target: T1, Bile acid receptor (Homo sapiens, UniProt Q96RI1); assay: Agonist activity at human full length FXR expressed in HeLa cells cotransfected with pSG5-human RXR after 24 hrs by Dual-Glo luciferase reporter gene assay; format: cell-based
T1 sequence (Q96RI1 whole entry): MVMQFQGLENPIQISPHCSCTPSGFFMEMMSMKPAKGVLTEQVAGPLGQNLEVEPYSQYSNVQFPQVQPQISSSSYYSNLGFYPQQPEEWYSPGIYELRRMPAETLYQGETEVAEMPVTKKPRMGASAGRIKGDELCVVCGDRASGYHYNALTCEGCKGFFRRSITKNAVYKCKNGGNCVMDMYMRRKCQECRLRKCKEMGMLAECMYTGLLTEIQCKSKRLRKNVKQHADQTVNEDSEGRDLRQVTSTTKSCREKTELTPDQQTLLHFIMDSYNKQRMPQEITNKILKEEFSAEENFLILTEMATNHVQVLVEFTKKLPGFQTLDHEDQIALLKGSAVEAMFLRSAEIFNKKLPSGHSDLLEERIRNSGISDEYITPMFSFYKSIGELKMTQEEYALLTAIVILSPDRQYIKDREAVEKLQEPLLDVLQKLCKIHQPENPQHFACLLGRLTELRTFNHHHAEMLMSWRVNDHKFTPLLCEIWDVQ

[2] = target: T2, Bile acid receptor (Homo sapiens) (UniProt Q96RI1); assay: Agonist activity at human full length FXR expressed in HeLa cells cotransfected with pSG5-human RXR at 10 uM after 24 hrs by Dual-Glo luciferase reporter gene assay; format: cell-based
T2 sequence (whole entry): T1 sequence (Q96RI1 whole entry)
In short: (§1)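 HeLa cells, seeded 8,000/well 24 h ahead, calcium phosphate transfected with pcDNA3-hFXR (CMV), pSG5-hRXR, BSEP-promoter firefly luciferase and pRL-SV40 renilla control. Medium at 0.5% charcoal-stripped FCS; compound in 0.1% DMSO for 24 h. Dual-Glo firefly/renilla ratio, expressed relative to 3 µM GW4064. Triplicate wells, ≥3 independent runs.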

[3] = target: T2, Bile acid receptor (Homo sapiens); assay: Antagonist activity at human full length FXR expressed in HeLa cells cotransfected with pSG5-human RXR at 10 uM after 24 hrs by Dual-Glo luciferase reporter gene assay; format: cell-based
Bile acid receptor [4] = target: T1, Bile acid receptor; assay: Antagonist activity at human full length FXR expressed in HeLa cells cotransfected with pSG5-human RXR after 24 hrs by Dual-Glo luciferase reporter gene assay; format: cell-based
[5] = target: T2, Bile acid receptor (Homo sapiens); assay: Partial agonist activity at FXR in human HepG2 cells assessed as induction of OST-alpha gene expression at 0.1 uM after 24 hrs by qRT-PCR analysis (reference value: 100%); format: cell-based
In short: (§2)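 HepG2 (BSEP, SHP, OSTα) or HT-29 (IBABP) cells seeded at 2*10⁶/well, moved to MEM with 1% charcoal-stripped FCS for 24 h, then treated 24 h with 0.1 µM compound in 0.1% DMSO; CDCA 50 µM as reference. Total RNA extracted; qRT-PCR in duplicate, ≥4 independent experiments, comparative ΔΔCt quantification.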

[6] = target: T2, Bile acid receptor (Homo sapiens); assay: Partial agonist activity at FXR in human HepG2 cells assessed as induction of BSEP gene expression at 0.1 uM after 24 hrs by qRT-PCR analysis (reference value: 100%); format: cell-based; in short: as §2
[7] = target: T2, Bile acid receptor (Homo sapiens); assay: Partial agonist activity at FXR in human HT-29 cells assessed as induction of IBABP gene expression at 0.1 uM after 24 hrs by qRT-PCR analysis (reference value: 100%); format: cell-based; in short: as §2
[8] = Metabolic stability in Sprague-Dawley rat liver microsomes assessed as compound remaining at 10 uM by HPLC analysis; format: ADME; details: read-out: Stability
In short: (§3)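 Compound at 10 µM final, preincubated 5 min at 37 °C in 0.1 M phosphate buffer pH 7.4 with NADPH-regenerating system, then Sprague–Dawley rat liver microsomes added. Stopped with ice-cold methanol at 0, 15, 30, 60 min. Remaining parent quantified by phenyl-column HPLC (UV 330/254 nm) against an external calibration. Controls run without NADPH and with heat-inactivated microsomes.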

[9] = Metabolic stability in Sprague-Dawley rat liver microsomes assessed as compound remaining at 10 uM after 30 mins by HPLC analysis; format: ADME; details: read-out: Stability; in short: as §3
[10] = Metabolic stability in Sprague-Dawley rat liver microsomes assessed as compound remaining at 10 uM after 60 mins by HPLC analysis; format: ADME; details: read-out: Stability; in short: as §3
[11] = Cytotoxicity against human HepG2 cells assessed as cell proliferation at 5 uM after 48 hrs by WST-1 assay (Rvb =100%); format: cell-based; details: read-out: Activity
In short: (§4)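 HepG2 seeded at 3*10⁴ cells/well in 10% FCS DMEM; after 24 h switched to 1% charcoal-stripped FCS and exposed to compound for 48 h. Revlotron 100 µM as positive control; Zileuton 100 µM and DMEM/1% DMSO as negative controls. WST reagent for 45 min, absorbance 450/620 nm, untreated set to 100%. Triplicates, ≥4 repeats.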

HepG2 [12] = assay: Cytotoxicity against human HepG2 cells at 10 uM after 48 hrs by LDH assay (reference value: 0%); format: cell-based; details: hepg2, 48 h
In short: (§5)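 HepG2 at 3*10⁴ cells/well, moved to 1% charcoal-stripped FCS medium after 24 h, then compound for 48 h. Triton X-100 (2%) added 2 h before reading as 100% lysis control; untreated = 0%. Supernatant mixed with LDH substrate for 20 min, absorbance 490 nm against 690 nm reference. Triplicates, ≥4 independent repeats.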

HepG2 [13] = assay: Cytotoxicity against human HepG2 cells at 5 uM after 48 hrs by LDH assay (reference value: 0%); format: cell-based; details: hepg2, 48 h; in short: as §5
[14] = Cytotoxicity against human HepG2 cells assessed as cell proliferation at 10 uM after 48 hrs by WST-1 assay (Rvb =100%); format: cell-based; details: read-out: Activity; in short: as §4
[15] = Cytotoxicity against human HepG2 cells assessed as cell proliferation at 50 uM after 48 hrs by WST-1 assay (Rvb =100%); format: cell-based; details: read-out: Activity; in short: as §4
[16] = Metabolic stability in Sprague-Dawley rat liver microsomes assessed as compound remaining at 10 uM after 15 mins by HPLC analysis; format: ADME; details: read-out: Stability; in short: as §3
HepG2 [17] = assay: Cytotoxicity against human HepG2 cells at 50 uM after 48 hrs by LDH assay (reference value: 0%); format: cell-based; details: hepg2, 48 h; in short: as §5
[18] = Solubility of the compound in 1% aqueous DMSO solution by HPLC analysis; format: physicochemical
[19] = target: T2, Bile acid receptor (Homo sapiens); assay: Partial agonist activity at FXR in human HepG2 cells assessed as induction of SHP gene expression at 0.1 uM after 24 hrs by qRT-PCR analysis (reference value: 100%); format: cell-based; in short: as §2
[20] = target: T2, Bile acid receptor (Homo sapiens); assay: Antagonist activity at human full length FXR expressed in HeLa cells cotransfected with pSG5-human RXR at 30 uM after 24 hrs by Dual-Glo luciferase reporter gene assay; format: cell-based
[21] = target: T2, Bile acid receptor (Homo sapiens); assay: Agonist activity at human full length FXR expressed in HeLa cells cotransfected with pSG5-human RXR at 30 uM after 24 hrs by Dual-Glo luciferase reporter gene assay; format: cell-based; in short: as §1
[22] = Solubility of the compound in 1% aqueous DMSO solution measured after 4 hrs by HPLC analysis; format: physicochemical
[23] = target: T2, Bile acid receptor (Homo sapiens); assay: Agonist activity at human full length FXR expressed in HeLa cells cotransfected with pSG5-human RXR at 50 uM after 24 hrs by Dual-Glo luciferase reporter gene assay; format: cell-based; in short: as §1

SMILES: Cc1ccccc1-c1noc(-c2cccc(C(=O)O)c2)n1
Activity [5]: 339%
Activity [6]: 395%
Activity [7]: 295%
remaining at 10 µM [8]: 99.4%
remaining at 0.5 h, 10 µM [9]: 71.3%
remaining at 1 h, 10 µM [10]: 53.9%
viability at 48 h, 5 µM [11]: 109%
Activity (HepG2 [12]): 0%
Activity (HepG2 [13]): 0%
viability at 48 h, 10 µM [14]: 87%
viability at 48 h, 50 µM [15]: 86%
remaining at 0.25 h, 10 µM [16]: 84.6%
EC50 (Bile acid receptor [1]): 7.2 nM
Activity (HepG2 [17]): 15%
solubility [18]: 33 µg/mL (≈ 118 µM)
Activity [19]: 515%

SMILES: Cc1ccc(-c2noc(-c3ccc(Cl)cc3)n2)cc1
EC50 (Bile acid receptor [1]): 410 nM

SMILES: COc1ccc(-c2sc(-c3ccc(C)cc3)nc2O)cc1
inhibition [20]: inactive
Activity [21]: inactive

SMILES: CCN(CC)c1ccc2cc(-c3nc(-c4ccccc4)no3)c(=O)oc2c1
solubility at 4 h [22]: 9.98 µg/mL (≈ 27.6 µM)
EC50 (Bile acid receptor [1]): 460 nM
solubility [18]: 10.1 µg/mL (≈ 27.9 µM)

SMILES: CC(C)c1nc(-c2ccccc2)no1
Activity [23]: 12.3%

Further lines, results first:

EC50 (Bile acid receptor [1]): 350 nM
SMILES: Brc1ccc(-c2nc(-c3ccccc3)no2)cc1

EC50 (Bile acid receptor [1]): 220 nM
SMILES: Cc1ccccc1-c1noc(-c2ccc(C(=O)O)cc2)n1

Activity [2]: inactive
inhibition [3]: inactive
SMILES: Oc1ccc(-c2nc(-c3ccccc3)no2)cc1

IC50 (Bile acid receptor [4]): 16400 nM
SMILES: COc1ccc(-c2nc(-c3ccccc3)no2)cc1

EC50 (Bile acid receptor [1]): 2900 nM
SMILES: COc1ccc(-c2nc(-c3cccc(C(F)(F)F)c3)no2)cc1

EC50 (Bile acid receptor [1]): 120 nM
SMILES: COc1ccc(-c2nc(-c3ccccc3C)no2)cc1

EC50 (Bile acid receptor [1]): 530 nM
SMILES: c1ccc(-c2noc(-c3ccccc3)n2)cc1
